Measurements published in ChEMBL document CHEMBL2157887, “Adamantyl carboxamides and acetamides as potent human 11β-hydroxysteroid dehydrogenase type 1 inhibitors” (Bioorg Med Chem, 2012).
The source made the active and inactive calls. The calls are words filed in the database; no cut-off is given here.

Key:
[1] = molecular target: T1, 17-beta-hydroxysteroid dehydrogenase type 1 (Homo sapiens) (UniProt P14061); experiment: Inhibition of human 17beta-HSD1 in human T47D cells assessed as conversion of [3H]E1 to [3H]E2 at 10 uM after 30 mins; assay type: cell-based
T1 sequence (whole entry): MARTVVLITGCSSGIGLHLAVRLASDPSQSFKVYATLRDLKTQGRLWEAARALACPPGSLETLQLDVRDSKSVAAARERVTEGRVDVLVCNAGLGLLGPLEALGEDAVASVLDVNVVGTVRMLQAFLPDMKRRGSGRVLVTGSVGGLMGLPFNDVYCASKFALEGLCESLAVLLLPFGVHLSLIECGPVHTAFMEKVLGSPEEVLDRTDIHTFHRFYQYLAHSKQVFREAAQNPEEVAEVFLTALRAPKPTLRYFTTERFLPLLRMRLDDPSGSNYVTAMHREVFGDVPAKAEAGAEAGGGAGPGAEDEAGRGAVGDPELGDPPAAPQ

[2] = molecular target: T2, 11-beta-hydroxysteroid dehydrogenase type 2 (Homo sapiens) (UniProt P80365); experiment: Inhibition of human 11beta-HSD2 expressed in CHO cells assessed as conversion of [3H]cortisol to [3H]cortisone at 10 uM after 2 hrs
T2 sequence (whole entry): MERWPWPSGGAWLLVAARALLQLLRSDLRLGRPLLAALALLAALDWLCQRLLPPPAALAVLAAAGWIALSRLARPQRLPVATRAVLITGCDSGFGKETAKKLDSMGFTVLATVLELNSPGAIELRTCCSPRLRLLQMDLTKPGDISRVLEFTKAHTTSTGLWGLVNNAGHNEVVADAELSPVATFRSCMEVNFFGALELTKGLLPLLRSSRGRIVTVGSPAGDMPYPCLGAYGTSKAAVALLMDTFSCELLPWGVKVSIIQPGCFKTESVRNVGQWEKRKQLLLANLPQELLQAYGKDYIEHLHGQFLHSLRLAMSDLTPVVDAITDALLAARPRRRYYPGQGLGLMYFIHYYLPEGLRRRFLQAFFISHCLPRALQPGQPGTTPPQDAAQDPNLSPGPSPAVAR

[3] = Half life in human liver microsomes by HPLC analysis in presence of NADPH; assay type: ADME, Microsome
Summary of the method: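 Parent compound incubated with human liver microsomes plus NADPH cofactor at 37 °C for 40 min; remaining parent quantified by HPLC to derive T1/2.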

[4] = molecular target: 11-beta-hydroxysteroid dehydrogenase 1 (Homo sapiens) (UniProt P28845); experiment: Inhibition of human 11beta-HSD1 expressed in HEK293 cells assessed as conversion of [3H]cortisone to [3H]cortisol at 1 uM after 2 hrs by scintillation counting; assay type: cell-based
Sequence of 11-beta-hydroxysteroid dehydrogenase 1 (Homo sapiens) (P28845 whole entry, looked up): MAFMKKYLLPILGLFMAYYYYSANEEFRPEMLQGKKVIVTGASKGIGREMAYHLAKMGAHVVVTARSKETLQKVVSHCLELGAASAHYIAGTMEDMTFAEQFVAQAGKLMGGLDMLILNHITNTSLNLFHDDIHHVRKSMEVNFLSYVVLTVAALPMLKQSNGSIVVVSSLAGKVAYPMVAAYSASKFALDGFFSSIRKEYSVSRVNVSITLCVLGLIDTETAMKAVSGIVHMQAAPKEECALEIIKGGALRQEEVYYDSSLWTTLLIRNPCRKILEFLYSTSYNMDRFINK
Summary of the method: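 HSD11B1-stably transfected HEK-293 cells grown to 80% confluence, then given serum-free medium with 22 nM ³H-cortisone and compound in 1% DMSO, 37 °C, 2 h. Medium sampled into anti-cortisol antibody/SPA bead mix, shaken to equilibrium, scintillation counted. Percent inhibition against high controls (no compound) and low controls (no cells).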

Q: Which results are given for `CN(CCc1ccccn1)C(=O)C12CC3CC(CC(C3)C1)C2`?
A: inhibition [1]: inactive; inhibition [2]: inactive

Q: What does the source list for `O=C(NCc1ccccn1)C12CC3CC(CC(C3)C1)C2`?
A: inhibition [1]: inactive; inhibition [2]: inactive

Q: What does the source list for `Cc1csc(CNC(=O)C23CC4CC(CC(C4)C2)C3)c1`?
A: inhibition [1]: inactive; inhibition [2]: inactive

Q: For `CN(Cc1sccc1N)C(=O)C12CC3CC(CC(C3)C1)C2`, which inhibition [1] is on record?
A: inactive

Q: What about the inhibition [2] of the same compound?
A: inactive

Q: With `Cc1cccc(CN(C)C(=O)C23CC4CC(CC(C4)C2)C3)c1` as the compound, how does the inhibition [1] read?
A: inactive

Q: And the inhibition [2]?
A: inactive

Q: With `Cn1cccc1CNC(=O)C12CC3CC(CC(C3)C1)C2` as the compound, how does the inhibition [1] read?
A: inactive

Q: What about the inhibition [2] of the same compound?
A: inactive

Q: What does the source list for `CC(=O)Nc1cccc(CN(C)C(=O)C23CC4CC(CC(C4)C2)C3)c1`?
A: inhibition [1]: inactive; inhibition [2]: inactive

Q: For `CN(Cc1ccsc1)C(=O)C12CC3CC(CC(C3)C1)C2`, which inhibition [1] is on record?
A: inactive

Q: And the inhibition [2]?
A: inactive

Q: Which inhibition [1] does the source give for `Cc1csc(CN(C)C(=O)C23CC4CC(CC(C4)C2)C3)c1` here?
A: inactive

Q: And the inhibition [2]?
A: inactive

Q: For `CN(Cc1cccs1)C(=O)C12CC3CC(CC(C3)C1)C2`, which inhibition [1] is on record?
A: inactive

Q: And the half-life [3]?
A: 1 h

Q: And the inhibition [2]?
A: inactive

Q: What does the source list for `CN(Cc1cccs1)C(=O)C1(c2ccc(Cl)cc2)CC1`?
A: inhibition [1]: inactive; inhibition [2]: inactive

Q: What does the source list for `CN(Cc1cccs1)C(=O)CC12CC3CC(CC(C3)C1)C2`?
A: inhibition [1]: inactive; inhibition [2]: inactive

Q: Which results are given for `O=C(NCCc1ccccn1)C12CC3CC(CC(C3)C1)C2`?
A: inhibition [1]: inactive; inhibition [2]: inactive

Q: With `CN(Cc1cccs1)C(=O)C1(c2ccc(Cl)cc2)CCCC1` as the compound, how does the inhibition [1] read?
A: inactive

Q: What about the inhibition [2] of the same compound?
A: inactive

Q: What does the source list for `O=C(NCCc1cccnc1)C12CC3CC(CC(C3)C1)C2`?
A: inhibition [1]: inactive; inhibition [2]: inactive

Q: With `CN(Cc1cccnc1)C(=O)C12CC3CC(CC(C3)C1)C2` as the compound, how does the inhibition [1] read?
A: inactive

Q: And the inhibition [2]?
A: inactive

Q: For `CN(Cc1cccs1)C(=O)C12CC3CC(CC1C3)C2`, which inhibition [1] is on record?
A: inactive

Q: And the inhibition [2]?
A: inactive

Q: Which inhibition [1] does the source give for `CN(Cc1ccnn1C)C(=O)C12CC3CC(CC(C3)C1)C2` here?
A: inactive

Q: What about the inhibition [2] of the same compound?
A: inactive

Q: With `Cc1ccc(C2(C(=O)N(C)Cc3cccs3)CC2)cc1` as the compound, how does the inhibition [1] read?
A: inactive

Q: What about the inhibition [2] of the same compound?
A: inactive

Q: Which results are given for `Cc1cccc(CN(C)C(=O)C23CC4CC(CC(C4)C2)C3)n1`?
A: inhibition [1]: inactive; inhibition [2]: inactive

Q: Which results are given for `CN(Cc1ccccn1)C(=O)CC12CC3CC(CC(C3)C1)C2`?
A: inhibition [1]: inactive; inhibition [4]: 26%; inhibition [2]: inactive

Q: With `Cn1cccc1CNC(=O)CC12CC3CC(CC(C3)C1)C2` as the compound, how does the inhibition [1] read?
A: inactive

Q: And the inhibition [2]?
A: inactive

Q: For `Cc1ccc(CN(C)C(=O)C23CC4CC(CC(C4)C2)C3)s1`, which inhibition [1] is on record?
A: inactive

Q: What about the inhibition [2] of the same compound?
A: inactive

Q: With `CN(Cc1nccn1C)C(=O)C12CC3CC(CC(C3)C1)C2` as the compound, how does the inhibition [1] read?
A: inactive

Q: What about the inhibition [2] of the same compound?
A: inactive

Q: For `CN(Cc1cccc(N)c1)C(=O)C12CC3CC(CC(C3)C1)C2`, which inhibition [1] is on record?
A: inactive

Q: What about the inhibition [2] of the same compound?
A: inactive

Q: With `CN(Cc1cccn1C)C(=O)C12CC3CC(CC(C3)C1)C2` as the compound, how does the inhibition [1] read?
A: inactive

Q: What about the half-life [3] of the same compound?
A: 1 h

Q: And the inhibition [2]?
A: inactive

Q: Which results are given for `CN(Cc1ccco1)C(=O)C12CC3CC(CC(C3)C1)C2`?
A: inhibition [1]: inactive; inhibition [2]: inactive

Q: What does the source list for `O=C(NCc1ccco1)C12CC3CC(CC(C3)C1)C2`?
A: inhibition [1]: inactive; inhibition [2]: inactive

Q: Which results are given for `O=C(CC12CC3CC(CC(C3)C1)C2)NCc1cccs1`?
A: inhibition [1]: inactive; inhibition [2]: inactive

Q: Which results are given for `Cc1ccsc1CN(C)C(=O)C12CC3CC(CC(C3)C1)C2`?
A: inhibition [1]: inactive; inhibition [2]: inactive

Q: With `CN(Cc1cccs1)C(=O)C1(c2ccc(Cl)cc2)CCC1` as the compound, how does the inhibition [1] read?
A: inactive

Q: And the inhibition [2]?
A: inactive

Q: Which inhibition [1] does the source give for `O=C(NCCc1cccs1)C12CC3CC(CC(C3)C1)C2` here?
A: inactive

Q: What about the inhibition [2] of the same compound?
A: inactive

Q: Which inhibition [1] does the source give for `CN(Cc1cccc(Cl)c1)C(=O)C12CC3CC(CC(C3)C1)C2` here?
A: inactive

Q: And the inhibition [2]?
A: inactive

Q: With `Cc1csc(CN(C)C(=O)C23CC4CC(CC(C4)C2)C3)n1` as the compound, how does the inhibition [1] read?
A: inactive

Q: What about the inhibition [2] of the same compound?
A: inactive

Q: Which results are given for `CN(Cc1cccs1)C(=O)C1(C)CCCCC1`?
A: inhibition [1]: inactive; inhibition [2]: inactive

Q: For `CN(Cc1ccc(Cl)s1)C(=O)C12CC3CC(CC(C3)C1)C2`, which inhibition [1] is on record?
A: inactive

Q: What about the inhibition [2] of the same compound?
A: inactive

Q: Which inhibition [1] does the source give for `CN(CCc1cccs1)C(=O)C12CC3CC(CC(C3)C1)C2` here?
A: inactive

Q: And the inhibition [2]?
A: inactive

Q: Which inhibition [1] does the source give for `CN(Cc1cccn1C)C(=O)CC12CC3CC(CC(C3)C1)C2` here?
A: inactive

Q: And the inhibition [2]?
A: inactive

Q: With `O=C(NCc1cccs1)C12CC3CC(CC(C3)C1)C2` as the compound, how does the inhibition [1] read?
A: inactive

Q: What about the inhibition [2] of the same compound?
A: inactive

Q: Which results are given for `CN(Cc1cccnc1)C(=O)CC12CC3CC(CC(C3)C1)C2`?
A: inhibition [1]: inactive; inhibition [2]: inactive

Q: Which results are given for `CN(Cc1ccsc1)C(=O)CC12CC3CC(CC(C3)C1)C2`?
A: inhibition [1]: inactive; inhibition [2]: inactive

Q: Which inhibition [1] does the source give for `O=C(NCc1cccnc1)C12CC3CC(CC(C3)C1)C2` here?
A: inactive

Q: What about the inhibition [2] of the same compound?
A: inactive
